Columns and labels:
Type in all cases: functional, cell-based
T-24 = assay: Antiproliferative activity against human T24 cells after 10 days; conditions: T-24, 240 h
LS174T = assay: Antiproliferative activity against human LS174T cells after 10 days; conditions: 240 h
In short: (§1)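 Broad cancer cell line panel (Eurofins Oncopanel, about 240 lines; mycoplasma negative, STR verified) grown in 2D culture and exposed to compound in a 10-day proliferation assay. The top concentration was 10 μM for the SMYD2 inhibitor series and 25 μM for the SMYD3 inhibitor. The proliferative IC50 is taken from concentration-response data, each value the mean of three biological replicates.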

SH-4 = assay: Antiproliferative activity against human SH-4 cells after 10 days; conditions: SH-4, 240 h
CAL-27 = assay: Antiproliferative activity against human CAL-27 cells after 10 days; conditions: CAL-27, 240 h
In short: (§2)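 Tested as part of a 240-line cancer cell panel (Eurofins Oncopanel); all lines were mycoplasma-negative and STR-verified. Cells were exposed to a compound concentration series in 2D culture for 10 days. The highest concentration was 10 μM or 25 μM, depending on the inhibitor. Antiproliferative IC50 was derived from the mean of three biological replicates.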

SNU-423 = assay: Antiproliferative activity against human SNU-423 cells after 10 days; conditions: SNU-423, 240 h
CAMA-1 = assay: Antiproliferative activity against human CAMA-1 cells after 10 days; conditions: CAMA-1, 240 h; in short: as §2
SW900 = assay: Antiproliferative activity against human SW900 cells after 10 days; conditions: SW900, 240 h
A 172 = assay: Antiproliferative activity against human A-172 cells after 10 days; conditions: A 172, 240 h; in short: as §2
MCF7 = assay: Antiproliferative activity against human MCF7 cells after 10 days; conditions: MCF7, 240 h; in short: as §1
OE33 = assay: Antiproliferative activity against human OE33 cells after 10 days; conditions: OE33, 240 h; in short: as §1
Ramos = assay: Antiproliferative activity against human Ramos cells after 10 days; conditions: 240 h
COLO 320DM = assay: Antiproliferative activity against human COLO 320DM cells after 10 days; conditions: 240 h; in short: as §2
[1] = Antiproliferative activity against human SW579 cells after 10 days; conditions: SW579, 240 h
EB-3 = assay: Antiproliferative activity against human EB-3 cells after 10 days; conditions: EB-3, 240 h
In short: (§3)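 10-day 2D proliferation screen of a broad cancer cell panel (about 240 lines, Eurofins Oncopanel). All lines were mycoplasma negative and STR verified. Compounds were dosed up to a top concentration of 10 μM or 25 μM, depending on the inhibitor. Anti-proliferative IC50 values are the average of three biological replicates.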

EFM-19 = assay: Antiproliferative activity against human EFM-19 cells after 10 days; conditions: EFM-19, 240 h; in short: as §3
Hs 294T = assay: Antiproliferative activity against human Hs 294T cells after 10 days; conditions: 240 h; in short: as §3
[2] = Antiproliferative activity against human SKO-007 cells after 10 days; conditions: SKO-007, 240 h
ChaGo-K-1 = assay: Antiproliferative activity against human ChaGo-K-1 cells after 10 days; conditions: ChaGo-K-1, 240 h; in short: as §3
HPAF-II = assay: Antiproliferative activity against human HPAF-II cells after 10 days; conditions: 240 h; in short: as §3
NCI-H747 = assay: Antiproliferative activity against human NCI-H747 cells after 10 days; conditions: NCI-H747, 240 h; in short: as §1
HOS = assay: Antiproliferative activity against human HOS cells after 10 days; conditions: 240 h; in short: as §3
MG-63 = assay: Antiproliferative activity against human MG-63 cells after 10 days; conditions: MG-63, 240 h; in short: as §1
SCaBER = assay: Antiproliferative activity against human SCaBER cells after 10 days; conditions: 240 h
SK-NEP-1 = assay: Antiproliferative activity against human SK-NEP-1 cells after 10 days; conditions: SK-NEP-1, 240 h
Malme-3M = assay: Antiproliferative activity against human Malme-3M cells after 10 days; conditions: 240 h; in short: as §1
HT1197 = assay: Antiproliferative activity against human HT1197 cells after 10 days; conditions: HT1197, 240 h
In short: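 Cell lines run in the Eurofins Oncopanel broad cancer panel, all mycoplasma-negative and STR-verified. Cells were exposed to a compound concentration series in a 10-day proliferation assay, and an anti-proliferative IC50 was derived. Values are the mean of three biological replicates.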

SW 962 = assay: Antiproliferative activity against human SW 962 cells after 10 days; conditions: SW 962, 240 h
AGS = assay: Antiproliferative activity against human AGS cells after 10 days; conditions: 240 h; in short: as §2
ACHN = assay: Antiproliferative activity against human ACHN cells after 10 days; conditions: 240 h; in short: as §2
LNCaP = assay: Antiproliferative activity against human LNCaP cells after 10 days; conditions: 240 h; in short: as §1
[3] = Antiproliferative activity against human A7 cells after 10 days; conditions: A7, 240 h; in short: as §2
A673 = assay: Antiproliferative activity against human A673 cells after 10 days; conditions: A673, 240 h; in short: as §2
CWR22R = assay: Antiproliferative activity against human 22Rv1 cells after 10 days; conditions: 22Rv1, 240 h; in short: as §2
SJSA-1 = assay: Antiproliferative activity against human SJSA-1 cells after 10 days; conditions: SJSA-1, 240 h
SNU-16 = assay: Antiproliferative activity against human SNU-16 cells after 10 days; conditions: SNU-16, 240 h
MHH-PREB-1 = assay: Antiproliferative activity against human MHH-PREB-1 cells after 10 days; conditions: MHH-PREB-1, 240 h; in short: as §1
A-375 = assay: Antiproliferative activity against human A-375 cells after 10 days; conditions: A-375, 240 h; in short: as §2
769-P = assay: Antiproliferative activity against human 769-P cells after 10 days; conditions: 240 h; in short: as §2
CAL-62 = assay: Antiproliferative activity against human CAL-62 cells after 10 days; conditions: CAL-62, 240 h; in short: as §2
BV-173 = assay: Antiproliferative activity against human BV-173 cells after 10 days; conditions: BV-173, 240 h; in short: as §2
CRO-AP2 = assay: Antiproliferative activity against human CRO-AP2 cells after 10 days; conditions: CRO-AP2, 240 h; in short: as §3
MV4-11 = assay: Antiproliferative activity against human MV4-11 cells after 10 days; conditions: MV4-11, 240 h; in short: as §1
Jurkat = assay: Antiproliferative activity against human Jurkat cells after 10 days; conditions: 240 h; in short: as §1
A204 = assay: Antiproliferative activity against human A204 cells after 10 days; conditions: A204, 240 h; in short: as §2
MDA-MB-231 = assay: Antiproliferative activity against human MDA-MB-231 cells after 10 days; conditions: MDA-MB-231, 240 h; in short: as §1
[4] = Antiproliferative activity against human RKOE6 cells after 10 days; conditions: RKOE6, 240 h
In short: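 Tested in the Eurofins Oncopanel of about 240 cancer cell lines, all mycoplasma-negative and STR-verified. Cells were exposed to compound for 10 days in 2D culture, and a proliferative IC50 was derived from the concentration series. The highest concentration tested was 10 μM in the SMYD2 inhibitor screen and 25 μM in the SMYD3 inhibitor screen. Values are means of three biological replicates.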

U-266 = assay: Antiproliferative activity against human U266B1 cells after 10 days; conditions: U-266, 240 h

SMILES: Cc1cn(CCN2CCN(c3ccccc3-c3cc(C#N)cc(C(=O)NCCCN4CCCC4)c3)CC2)c2ccccc12
- IC50 (T-24): 2.94 µM
- IC50 (LS174T): 1.47 µM
- IC50 (SH-4): 1.15 µM
- IC50 (CAL-27): 2.52 µM
- IC50 (SNU-423): 1.11 µM
- IC50 (CAMA-1): 2.93 µM
- IC50 (SW900): 3.22 µM
- IC50 (A 172): 1.96 µM
- IC50 (MCF7): 3.11 µM
- IC50 (OE33): 2 µM
- IC50 (Ramos): 1.04 µM
- IC50 (COLO 320DM): 2.11 µM
- IC50 [1]: 2.98 µM
- IC50 (EB-3): 0.329 µM
- IC50 (EFM-19): 2.68 µM
- IC50 (Hs 294T): 2.48 µM
- IC50 [2]: 0.855 µM
- IC50 (ChaGo-K-1): 1.23 µM
- IC50 (HPAF-II): 1.6 µM
- IC50 (NCI-H747): 2.32 µM
- IC50 (HOS): 2.13 µM
- IC50 (MG-63): 6.12 µM
- IC50 (SCaBER): 1.5 µM
- IC50 (SK-NEP-1): 3.18 µM
- IC50 (Malme-3M): 2.4 µM
- IC50 (HT1197): 1.56 µM
- IC50 (SW 962): 3.38 µM
- IC50 (AGS): 1.27 µM
- IC50 (ACHN): 3.21 µM
- IC50 (LNCaP): 3.44 µM
- IC50 [3]: 2.54 µM
- IC50 (A673): 2.03 µM
- IC50 (CWR22R): 1.06 µM
- IC50 (SJSA-1): 1.47 µM
- IC50 (SNU-16): 0.993 µM
- IC50 (MHH-PREB-1): 1.06 µM
- IC50 (A-375): 1.91 µM
- IC50 (769-P): 2.76 µM
- IC50 (CAL-62): 2.07 µM
- IC50 (BV-173): 1.33 µM
- IC50 (CRO-AP2): 2.26 µM
- IC50 (MV4-11): 1.01 µM
- IC50 (Jurkat): 0.925 µM
- IC50 (A204): 1.35 µM
- IC50 (MDA-MB-231): 1.07 µM
- IC50 [4]: 1.07 µM
- IC50 (U-266): 1.26 µM

SMILES: O=C(NC1CN(Cc2cnn(Cc3ccccc3)c2)C1)c1cn(C2CC2)nn1
- IC50 (T-24): > 10 µM
- IC50 (LS174T): > 10 µM
- IC50 (SH-4): > 10 µM
- IC50 (CAL-27): > 10 µM
- IC50 (SNU-423): > 10 µM
- IC50 (CAMA-1): > 10 µM
- IC50 (SW900): > 10 µM
- IC50 (A 172): > 10 µM
- IC50 (MCF7): > 10 µM
- IC50 (OE33): > 10 µM
- IC50 (Ramos): > 10 µM
- IC50 (COLO 320DM): > 10 µM
- IC50 [1]: > 10 µM
- IC50 (EB-3): > 10 µM
- IC50 (EFM-19): > 10 µM
- IC50 (Hs 294T): > 10 µM
- IC50 [2]: 0.168 µM
- IC50 (ChaGo-K-1): > 10 µM
- IC50 (HPAF-II): > 10 µM
- IC50 (NCI-H747): > 10 µM
- IC50 (HOS): > 10 µM
- IC50 (MG-63): > 10 µM
- IC50 (SCaBER): > 10 µM
- IC50 (SK-NEP-1): > 10 µM
- IC50 (Malme-3M): > 10 µM
- IC50 (HT1197): > 10 µM
- IC50 (SW 962): > 10 µM
- IC50 (AGS): > 10 µM
- IC50 (ACHN): > 10 µM
- IC50 (LNCaP): > 10 µM
- IC50 [3]: > 10 µM
- IC50 (A673): > 10 µM
- IC50 (CWR22R): > 10 µM
- IC50 (SJSA-1): > 10 µM
- IC50 (SNU-16): > 10 µM
- IC50 (MHH-PREB-1): > 10 µM
- IC50 (A-375): > 10 µM
- IC50 (769-P): > 10 µM
- IC50 (CAL-62): > 10 µM
- IC50 (BV-173): > 10 µM
- IC50 (CRO-AP2): 0.075 µM
- IC50 (MV4-11): > 10 µM
- IC50 (Jurkat): > 10 µM
- IC50 (A204): > 10 µM
- IC50 (MDA-MB-231): > 10 µM
- IC50 [4]: > 10 µM
- IC50 (U-266): > 10 µM

From ChEMBL document CHEMBL5674880 (PLoS One, 2018)
